Experiments:
[1] = biological target: Cannabinoid receptor 2 (Homo sapiens) (UniProt P34972); test: Displacement of [3H]CP-55940 from human CB2 receptor expressed in CHO cells at 10 uM; format: cell-based
Procedure, shortened: (§1)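 Radioligand competition on membranes from CHO cells stably transfected with human CB1 or CB2. Radioligands at 1 nM: [3H]-SR141716A for hCB1, [3H]-CP-55,940 for hCB2. Compound screened at 10 µM. 40 µg membrane protein; Tris-HCl pH 7.4 buffer with MgCl2, EDTA, 0.5% BSA; 1 h at 30 °C. Filtered on PEI-treated GF/B filters and counted. Nonspecific binding with 10 µM HU-210. Result given as % displacement.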

Cannabinoid receptor 1 [2] = biological target: T1, Cannabinoid receptor 1 (Homo sapiens, UniProt P21554); test: Displacement of [3H]SR141716A from human CB1 receptor expressed in CHO cells at 10 uM; format: cell-based; procedure, shortened: as §1
T1 sequence (P21554 whole entry): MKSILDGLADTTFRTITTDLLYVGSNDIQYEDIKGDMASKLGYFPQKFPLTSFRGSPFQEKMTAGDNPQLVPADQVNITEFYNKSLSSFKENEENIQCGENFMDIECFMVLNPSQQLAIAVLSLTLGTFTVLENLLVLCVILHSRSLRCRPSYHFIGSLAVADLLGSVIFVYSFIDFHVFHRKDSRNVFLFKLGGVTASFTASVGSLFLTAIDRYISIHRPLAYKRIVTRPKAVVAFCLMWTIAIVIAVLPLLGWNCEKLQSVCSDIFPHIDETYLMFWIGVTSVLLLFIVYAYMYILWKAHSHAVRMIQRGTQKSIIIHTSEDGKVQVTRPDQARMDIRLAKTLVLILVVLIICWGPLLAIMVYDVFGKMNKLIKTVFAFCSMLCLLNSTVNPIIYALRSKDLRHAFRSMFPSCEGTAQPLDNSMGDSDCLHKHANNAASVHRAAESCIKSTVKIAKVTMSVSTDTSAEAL

Cannabinoid receptor 1 [3] = biological target: T1, Cannabinoid receptor 1
[4] = biological target: T2, Fatty-acid amide hydrolase 1 (Rattus norvegicus) (UniProt P97612); test: Inhibition of FAAH in rat brain homogenates at 10 uM; format: tissue-based
T2 sequence (whole entry): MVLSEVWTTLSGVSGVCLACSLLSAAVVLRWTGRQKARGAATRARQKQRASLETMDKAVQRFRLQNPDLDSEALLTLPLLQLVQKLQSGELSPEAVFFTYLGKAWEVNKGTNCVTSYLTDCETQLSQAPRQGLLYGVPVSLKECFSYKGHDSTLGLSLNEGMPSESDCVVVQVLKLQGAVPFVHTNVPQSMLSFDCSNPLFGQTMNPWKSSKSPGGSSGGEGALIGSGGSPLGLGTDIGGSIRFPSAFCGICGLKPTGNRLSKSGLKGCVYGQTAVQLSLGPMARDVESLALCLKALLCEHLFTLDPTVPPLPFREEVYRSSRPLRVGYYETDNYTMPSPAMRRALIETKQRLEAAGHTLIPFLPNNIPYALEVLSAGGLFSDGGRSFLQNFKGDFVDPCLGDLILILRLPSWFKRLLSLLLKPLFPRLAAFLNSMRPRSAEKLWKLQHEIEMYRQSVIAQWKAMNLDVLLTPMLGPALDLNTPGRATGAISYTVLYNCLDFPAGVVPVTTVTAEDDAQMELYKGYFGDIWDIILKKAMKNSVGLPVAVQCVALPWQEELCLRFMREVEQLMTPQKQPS
Procedure, shortened: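 FAAH activity in adult rat brain membranes, prepared by homogenization in HEPES pH 7.0 and repeated centrifugation at 36 000 g. Compound at 10 µM incubated with [3H]-anandamide (2 µM final) in Tris-HCl pH 7.6, EDTA, 0.1% BSA for 10 min at 37 °C. Stopped on ice with chloroform/methanol; radioactivity in the aqueous methanol phase counted. Blanks without homogenate.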

Cannabinoid receptor 1 [5] = biological target: T1, Cannabinoid receptor 1; test: Potency at human CB1 receptor in a [35S]GTP-gamma-S functional assay
[6] = biological target: Cannabinoid receptor 1 (Rattus norvegicus) (UniProt P20272); test: Potency at rat CB1 receptor in a [35S]GTPgammaS functional assay at 10 uM; settings: filed as antagonist
Cannabinoid receptor 1 (Rattus norvegicus), sequence (P20272 whole entry): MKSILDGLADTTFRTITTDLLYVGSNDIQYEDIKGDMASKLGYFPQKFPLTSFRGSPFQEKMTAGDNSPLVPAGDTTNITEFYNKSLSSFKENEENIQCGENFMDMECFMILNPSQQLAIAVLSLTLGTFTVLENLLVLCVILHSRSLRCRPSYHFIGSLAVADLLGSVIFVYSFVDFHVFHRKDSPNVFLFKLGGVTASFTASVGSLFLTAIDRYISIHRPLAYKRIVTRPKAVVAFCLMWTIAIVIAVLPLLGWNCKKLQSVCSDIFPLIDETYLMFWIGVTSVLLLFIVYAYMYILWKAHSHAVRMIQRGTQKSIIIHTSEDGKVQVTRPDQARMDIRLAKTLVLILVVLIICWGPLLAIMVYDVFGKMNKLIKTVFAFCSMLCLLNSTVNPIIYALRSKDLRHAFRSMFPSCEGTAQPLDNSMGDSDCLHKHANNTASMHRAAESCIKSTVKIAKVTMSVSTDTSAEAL
Procedure, shortened: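 [35S]-GTPγS binding in rat cerebellum homogenate, 40 µg protein. Buffer: Tris-HCl pH 7.4 with 100 mM NaCl, 0.1% BSA and 20 µM GDP. Compound at 10 µM; 0.05 nM [35S]-GTPγS final; 1 h at 30 °C. Filtered on GF/B and counted. Nonspecific binding with 100 µM Gpp(NH)p. Mean ± SEM of at least three experiments in duplicate.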

Cannabinoid receptor 1 [7] = biological target: Cannabinoid receptor 1 (Rattus norvegicus, UniProt P20272); test: Displacement of [3H]SR141716A from CB1 receptor in rat cerebellum; format: tissue-based
Cannabinoid receptor 1 (Rattus norvegicus, UniProt P20272), sequence (P20272 whole entry): as above
Procedure, shortened: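 40 µg protein; Tris-HCl pH 7.4 buffer with 0.5% BSA; 1 h at 30 °C. Compound at varying concentrations; nonspecific binding with 10 µM HU-210. IC50 by nonlinear regression, converted to Ki by Cheng-Prusoff. Mean ± SEM of at least four experiments in duplicate.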

Cannabinoid receptor 2 (Homo sapiens), sequence (P34972 whole entry): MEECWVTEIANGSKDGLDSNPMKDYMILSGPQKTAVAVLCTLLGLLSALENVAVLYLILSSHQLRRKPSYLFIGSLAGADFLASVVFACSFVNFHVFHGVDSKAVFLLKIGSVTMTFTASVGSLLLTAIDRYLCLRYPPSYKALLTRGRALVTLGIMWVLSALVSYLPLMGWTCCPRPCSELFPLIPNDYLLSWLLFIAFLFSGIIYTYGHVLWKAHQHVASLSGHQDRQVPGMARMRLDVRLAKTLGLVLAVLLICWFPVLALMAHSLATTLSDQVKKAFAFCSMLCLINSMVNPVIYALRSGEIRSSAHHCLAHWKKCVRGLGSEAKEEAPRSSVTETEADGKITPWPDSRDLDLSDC

| SMILES | Activity [1] [%] | Activity (Cannabinoid receptor 1 [2]) [%] | Ki (Cannabinoid receptor 1 [3]) [nM] | inhibition [4] [%] | EC50 (Cannabinoid receptor 1 [5]) [nM] | Activity [6] | Ki (Cannabinoid receptor 1 [7]) [nM] |
| --- | --- | --- | --- | --- | --- | --- | --- |
| O=C1NC(=O)N(c2ccc(Br)cc2)C1c1ccccc1 (stereo not given) | < 10 | 25.2 |  |  |  |  |  |
| COc1ccc(N2C(=O)C(c3ccccc3)N(c3ccc(OC)cc3)C2=S)cc1 (stereo not given) | < 20 | 65.6 | 7030 | < 10 |  |  |  |
| O=C1NC(=O)N(c2ccccc2)C1c1ccccc1 (stereo not given) | < 10 | < 10 |  |  |  |  |  |
| CCCCCCCN1C(=O)C(c2ccccc2)N(c2ccccc2)C1=O (stereo not given) | < 10 |  |  |  |  |  |  |
| CCCCCC(=O)N1C(=O)C(c2ccccc2)N(c2ccccc2)C1=O (stereo not given) | < 10 | < 10 |  |  |  |  |  |
| O=C1NC(=S)N(c2ccccc2)C1c1ccccc1 (stereo not given) | < 10 | < 10 |  |  |  |  |  |
| O=C1C(c2ccccc2)N(c2ccccc2)C(=O)N1c1ccccc1 (stereo not given) | < 10 | 57.1 | 6300 | < 10 |  |  |  |
| O=C1C(c2ccc(Br)cc2)N(c2ccc(Cl)cc2)C(=O)N1c1ccc(Cl)cc1 (stereo not given) | < 20 | 79.1 | 905 | 15.4 | 1230 | Antagonist | 1740 |
| O=C1NC(=O)N(c2ccc(I)cc2)C1c1ccccc1 (stereo not given) | < 10 | < 20 |  |  |  |  |  |
| O=C1NC(=O)N(c2ccc(Cl)cc2)C1c1ccccc1 (stereo not given) | < 10 | < 15 |  |  |  |  |  |
| O=C(c1ccccc1)N1C(=O)C(c2ccccc2)N(c2ccccc2)C1=O (stereo not given) | < 10 | < 10 |  |  |  |  |  |
| CCCCCN1C(=O)C(c2ccccc2)N(c2ccccc2)C1=O (stereo not given) | < 10 | 41.1 |  |  |  |  |  |
| CCCCCCC(C)(C)c1cc(O)c2c(c1)OC(C)(C)[C@@H]1CC=C(CO)C[C@@H]21 |  |  | 18.6 |  | 0.6 |  | 2.75 |
| O=C1C(c2ccccc2)N(c2ccc(Cl)c(Cl)c2)C(=S)N1c1ccc(Cl)c(Cl)c1 (stereo not given) | < 10 | 78.7 | 2000 | 22.9 |  |  |  |
| O=C1C(c2ccc(Br)cc2)N(c2ccccc2)C(=S)N1c1ccccc1 (stereo not given) | < 10 | 85.1 | 6310 | 19.1 |  |  |  |
| O=C1C(c2ccccc2)N(c2cccc(I)c2)C(=S)N1c1cccc(I)c1 (stereo not given) | < 15 | 81.2 | 692 | 17.4 | 461 |  |  |
| O=C1C(c2ccccc2)N(c2cccc(Cl)c2)C(=O)N1c1cccc(Cl)c1 (stereo not given) | 32.1 | 76 | 2110 | < 10 | 936 |  |  |

| SMILES | Activity [1] [%] | Activity (Cannabinoid receptor 1 [2]) [%] | Ki (Cannabinoid receptor 1 [3]) [nM] | inhibition [4] [%] | EC50 (Cannabinoid receptor 1 [5]) [nM] | Activity [6] | Ki (Cannabinoid receptor 1 [7]) [nM] |
| --- | --- | --- | --- | --- | --- | --- | --- |
| COc1ccc(N2C(=O)NC(=O)C2c2ccccc2)cc1 (stereo not given) | < 10 | < 10 |  |  |  |  |  |
| O=C1C(c2ccc(Cl)cc2)N(c2ccccc2)C(=O)N1c1ccccc1 (stereo not given) | < 15 | 60.2 | 6660 | 13.7 |  |  |  |
| O=C1C(c2ccc(Cl)cc2)N(c2cccc(Cl)c2)C(=O)N1c1cccc(Cl)c1 (stereo not given) | 24.8 | 67.4 | 3310 | < 10 |  |  |  |
| O=C1NC(=O)N(c2ccc(Cl)cc2)C1c1ccc(Br)cc1 (stereo not given) | < 10 | < 15 |  |  |  |  |  |
| O=C1C(c2ccccc2)N(c2ccc(Cl)cc2)C(=O)N1c1ccc(Cl)cc1 (stereo not given) | 21.6 | 101 | 353 | < 10 | 309 | Antagonist | 247 |
| O=C1C(c2ccc(Cl)cc2)N(c2ccc(Cl)cc2)C(=O)N1c1ccc(Cl)cc1 (stereo not given) | 28.1 | 71.6 | 1880 | < 10 | 1110 | Antagonist | 2620 |
| O=C1C(c2ccccc2)N(C2CCCCC2)C(=O)N1C1CCCCC1 (stereo not given) |  | 25 |  |  |  |  |  |
| Cc1ccc(N2C(=O)C(c3ccccc3)N(c3ccc(C)cc3)C2=S)cc1 (stereo not given) | < 20 | 80.1 | 4970 | < 10 |  |  |  |
| O=C1C(c2ccccc2)N(c2ccccc2)C(=S)N1c1ccccc1 (stereo not given) | < 10 | 61.7 | > 8000 | 11.8 |  |  |  |
| O=C1C(c2ccccc2)N(c2ccc(Br)cc2)C(=S)N1c1ccc(Br)cc1 (stereo not given) | < 15 | 100 | 1450 | < 10 | 1620 |  |  |
| O=C1C(c2ccccc2)N(c2ccc(Br)cc2)C(=O)N1c1ccc(Br)cc1 (stereo not given) | 35.6 | 102 | 243 | < 10 | 195 | Antagonist | 311 |
| O=C1NC(=O)N(c2ccccc2)C1c1ccc(Br)cc1 (stereo not given) | < 10 | < 15 |  |  |  |  |  |
| O=C1NC(=O)N(c2ccc(Br)cc2)C1c1ccc(Br)cc1 (stereo not given) | < 10 | < 15 |  |  |  |  |  |
| O=C1C(c2ccc(Br)cc2)N(c2ccccc2)C(=O)N1c1ccccc1 (stereo not given) | < 15 | 75.4 | 4030 | 14.5 |  |  |  |
| COc1ccc(N2C(=O)C(c3ccccc3)N(c3ccc(OC)cc3)C2=O)cc1 (stereo not given) | 31.4 | 57.8 | 6460 | < 10 |  |  |  |
| O=C1C(c2ccccc2)N(c2ccc(O)cc2)C(=S)N1c1ccc(O)cc1 (stereo not given) | < 10 | < 20 |  | 31.5 |  |  |  |
| O=C1C(c2ccccc2)N(c2ccc(Cl)cc2)C(=S)N1c1ccc(Cl)cc1 (stereo not given) | < 10 | 93.7 | 2160 | 11.4 | 2100 |  |  |

From ChEMBL document CHEMBL1148623, “Synthesis and activity of 1,3,5-triphenylimidazolidine-2,4-diones and 1,3,5-triphenyl-2-thioxoimidazolidin-4-ones: characterization of new CB1 cannabinoid receptor inverse agonists/antagonists” (J Med Chem, 2006)
